Assay results taken from ChEMBL document CHEMBL3286113, “New potent antibacterial oxazolidinone (MRX-I) with an improved class safety profile” (J Med Chem, 2014).
Converted amounts (≈) assume the structure as drawn.

Experiments:
Enterococcus faecalis [1] = experiment: Bacteriostatic activity against vancomycin-sensitive Enterococcus faecalis; format: functional
[2] = test system: Staphylococcus epidermidis; experiment: Antibacterial activity against methicillin-sensitive Staphylococcus epidermidis; format: functional
Staphylococcus aureus [3] = experiment: Antibacterial activity against methicillin-sensitive Staphylococcus aureus ATCC 29213; format: functional
Rattus norvegicus [4] = experiment: Dose normalized Cmax in po dosed rat; format: ADME, organism-based; conditions: in vivo
[5] = Cmax in fasted human at 600 mg, po administered as single dose; format: ADME, organism-based; parameters: dose 600 mg, route oral; conditions: in vivo
How it was run: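 Healthy volunteers (12; six of each sex) in a three-period Latin-square crossover. Each received single oral doses of 300, 600 and 900 mg under fasting conditions, with a 1-week washout between doses. Parameters from a noncompartmental model.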

Rattus norvegicus [6] = experiment: Toxicity in female rat assessed as effect on mean corpuscular volume at 100 mg/kg/day, po bid administered for 4 weeks (reference value: 53.72 fL); format: organism-based; parameters: route oral; conditions: in vivo, 672 h
[7] = Cmax in human at 600 mg, po administered as single dose with meal measured on day 15; format: ADME, organism-based; parameters: dose 600 mg, route oral; conditions: in vivo
How it was run: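 Randomized, double-blind, placebo-controlled multiple-dose study in 32 healthy subjects, half male and half female. Each dose was taken with a meal, at 600 or 800 mg, 28 doses over 15 days. A single dose on days 1 and 15 gave full PK; BID (Q12h) dosing ran on days 2–14.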

[8] = Cmax in male rat at 45 mg/kg, po; format: ADME, organism-based; parameters: dose 45 mg/kg, route oral; conditions: in vivo
Rattus norvegicus [9] = experiment: Toxicity in female rat assessed as effect on neutrophil count at 200 to 300 mg/kg/day, po bid administered for 4 weeks (reference value: 22.4%); format: organism-based; parameters: route oral; conditions: in vivo, 672 h
Streptococcus pneumoniae = experiment: Antibacterial activity against penicillin-sensitive Streptococcus pneumoniae isolate 0806; format: functional
[10] = Tmax in human at 900 mg, po administered as single dose at 30 mins post fat meal; format: ADME, organism-based; conditions: in vivo
How it was run: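 Crossover study in 12 healthy subjects (six per gender). A single oral 900 mg dose was given either fasting or 30 min after a fat-containing meal. Tmax was taken from plasma PK.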

Streptococcus pyogenes = experiment: Antibacterial activity against Streptococcus pyogenes isolate 556 in po dosed mouse systemic infection model; format: functional; conditions: isolate 556, po
[11] = AUC (0 to t) in male rat at 45 mg/kg, po; format: ADME, organism-based; parameters: dose 45 mg/kg, route oral; conditions: plasma
How it was run: (§1)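 Rat PK by gender, with single oral doses of 5, 15 and 45 mg/kg and an iv dose of 5 mg/kg. Tmax, Cmax, T1/2 and AUC0−t were reported per gender.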

Staphylococcus aureus [12] = experiment: Antibacterial activity against methicillin-resistant Staphylococcus aureus isolate 0605 in mouse thigh infection model assessed as reduction of log10 CFU per thigh at 10 mg/kg, po; format: functional
Cytochrome P450 1A2 = Cytochrome P450 1A2 (Homo sapiens, UniProt P05177); experiment: Inhibition of CYP1A2 (unknown origin) at 1 to 200 uM; format: ADME
Staphylococcus aureus [13] = experiment: Antibacterial activity against methicillin-sensitive Staphylococcus aureus ATCC 29213 in mouse thigh infection model assessed as reduction of log10 CFU per thigh at 80 mg/kg, po; format: functional
How it was run: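 Mouse thigh infection with S. aureus ATCC29213 (MSSA), 10 animals per dosing group. Oral doses were 5, 10, 20, 40 and 80 mg/kg. The read-out was log CFU per thigh after treatment, and the reduction (ΔLogCFU/thigh) was reported.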

Rattus norvegicus [14] = experiment: Toxicity in female rat assessed as change in bone marrow at 200 to 300 mg/kg/day, po bid administered for 4 weeks; format: organism-based; parameters: route oral; conditions: in vivo, 672 h
How it was run: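 Rats given the drug orally twice daily for 4 weeks, 10 rats per gender per group. Doses were 20, 100 and 200/300 mg/kg/day, with the top dose raised from 200 to 300 on day 15. Linezolid comparator at 100 and 200 mg/kg/day. Followed by a 4-week recovery. Mortality, body weight, hematology and bone marrow examined. TK blood sampled on days 1, 14 and 28.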

Staphylococcus aureus [15] = experiment: Antibacterial activity against methicillin-resistant Staphylococcus aureus isolate 0605 in mouse thigh infection model assessed as reduction of log10 CFU per thigh at 5 mg/kg, po; format: functional
Streptococcus sanguinis = experiment: Antibacterial activity against Streptococcus sanguinis; format: functional
Enterococcus faecium = experiment: Bacteriostatic activity against vancomycin-sensitive Enterococcus faecium; format: functional
Staphylococcus aureus [16] = experiment: Antibacterial activity against methicillin-resistant Staphylococcus aureus isolate 0605 in mouse thigh infection model assessed as reduction of log10 CFU per thigh at 20 mg/kg, po; format: functional
Enterococcus faecalis [17] = experiment: Antibacterial activity against vancomycin-sensitive/high-level gentamycin-resistant Enterococcus faecalis isolate HH22 in po dosed mouse systemic infection model; format: functional; conditions: EnGen0297, po
[18] = Tmax in male rat at 5 mg/kg, po; format: ADME, organism-based; parameters: dose 5 mg/kg, route oral; conditions: in vivo
How it was run: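 Male and female rats received single oral doses of 5, 15 or 45 mg/kg, with 5 mg/kg iv as a reference arm. Tmax was read from the plasma concentration–time profile for each gender.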

Rattus norvegicus [19] = experiment: Toxicity in female rat assessed as effect on reticulocyte count at 20 mg/kg/day, po bid administered for 4 weeks (reference value: 1.48%); format: organism-based; parameters: route oral; conditions: in vivo, 672 h
Staphylococcus aureus [20] = experiment: Antibacterial activity against Staphylococcus aureus measured after 9 serial passages; format: functional
Cytochrome P450 3A4 = Cytochrome P450 3A4 (Homo sapiens, UniProt P08684); experiment: Inhibition of CYP3A4 (unknown origin) at 1 to 200 uM; format: ADME
[21] = test system: Streptococcus constellatus; experiment: Antibacterial activity against Streptococcus constellatus; format: functional
Rattus norvegicus [22] = experiment: Toxicity in female rat assessed as effect on lymphocyte count at 20 mg/kg/day, po bid administered for 4 weeks (reference value: 74.8%); format: organism-based; parameters: route oral; conditions: in vivo, 672 h
[23] = AUC (0 to t) in female rat at 5 mg/kg, po; format: ADME, organism-based; parameters: dose 5 mg/kg, route oral; conditions: plasma; how it was run: as §1
[24] = Tmax in po dosed rat; format: ADME, organism-based; conditions: in vivo
[25] = Clastogenicity in CHL cells assessed as induction of structural chromosomal aberration at 25 to 200 ug/mL measured over 24 hrs in absence of metabolic activation; format: toxicity, cell-based, Cricetulus griseus; conditions: chinese hamster
How it was run: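 Chromosomal aberration test in Chinese hamster lung cells, run with and without metabolic activation. Exposure was 50−400 μg/mL for 6 h or 25−200 μg/mL for 24 h, and structural chromosome aberrations were scored.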

Rattus norvegicus [26] = experiment: Toxicity in female rat assessed as effect on RBC count at 100 mg/kg/day, po bid administered for 4 weeks (reference value: 7.28 x 10^12/L); format: organism-based; parameters: route oral; conditions: in vivo, 672 h
Staphylococcus aureus [27] = experiment: Antibacterial activity against Staphylococcus aureus measured after 1 serial passage; format: functional
Staphylococcus aureus [28] = experiment: Antibacterial activity against methicillin-resistant Staphylococcus aureus; format: functional
Rattus norvegicus [29] = experiment: Toxicity in female rat assessed as effect on RBC count at 200 to 300 mg/kg/day, po bid administered for 4 weeks (reference value: 7.28 x 10^12/L); format: organism-based; parameters: route oral; conditions: in vivo, 672 h
Staphylococcus aureus [30] = experiment: Antibacterial activity against linezolid-resistant Staphylococcus aureus isolate 4184; format: functional
[31] = AUC (0 to 24 hrs) in female rat at 100 mg/kg/day, po bid administered for 4 weeks; format: ADME, organism-based; parameters: time < 24 hr, dose 100 mg/kg/day, route oral; conditions: plasma
How it was run: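 Repeat-dose toxicity study in rats (10/gender/group) dosed orally twice daily for 4 weeks, then a 4-week recovery period; the top dose was raised from 200 to 300 mg/kg/day on day 15. Blood was taken on days 1, 14 and 28 for toxicokinetics, and AUC0−24 was reported for females.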

Cytochrome P450 1A2, sequence (P05177 whole entry): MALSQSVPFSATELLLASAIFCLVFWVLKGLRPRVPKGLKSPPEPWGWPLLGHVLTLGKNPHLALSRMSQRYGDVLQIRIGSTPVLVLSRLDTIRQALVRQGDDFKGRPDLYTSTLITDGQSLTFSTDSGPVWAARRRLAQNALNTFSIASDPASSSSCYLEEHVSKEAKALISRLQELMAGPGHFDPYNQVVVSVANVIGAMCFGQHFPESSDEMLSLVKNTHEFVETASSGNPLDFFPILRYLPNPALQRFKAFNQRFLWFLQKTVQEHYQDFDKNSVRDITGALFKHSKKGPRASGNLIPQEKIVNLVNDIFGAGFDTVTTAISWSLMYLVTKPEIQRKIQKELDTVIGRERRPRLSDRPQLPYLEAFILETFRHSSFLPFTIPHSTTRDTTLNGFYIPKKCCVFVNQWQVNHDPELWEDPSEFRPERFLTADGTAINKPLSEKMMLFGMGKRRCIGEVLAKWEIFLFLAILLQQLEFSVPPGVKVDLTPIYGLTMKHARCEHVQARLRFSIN
Cytochrome P450 3A4, sequence (P08684 whole entry): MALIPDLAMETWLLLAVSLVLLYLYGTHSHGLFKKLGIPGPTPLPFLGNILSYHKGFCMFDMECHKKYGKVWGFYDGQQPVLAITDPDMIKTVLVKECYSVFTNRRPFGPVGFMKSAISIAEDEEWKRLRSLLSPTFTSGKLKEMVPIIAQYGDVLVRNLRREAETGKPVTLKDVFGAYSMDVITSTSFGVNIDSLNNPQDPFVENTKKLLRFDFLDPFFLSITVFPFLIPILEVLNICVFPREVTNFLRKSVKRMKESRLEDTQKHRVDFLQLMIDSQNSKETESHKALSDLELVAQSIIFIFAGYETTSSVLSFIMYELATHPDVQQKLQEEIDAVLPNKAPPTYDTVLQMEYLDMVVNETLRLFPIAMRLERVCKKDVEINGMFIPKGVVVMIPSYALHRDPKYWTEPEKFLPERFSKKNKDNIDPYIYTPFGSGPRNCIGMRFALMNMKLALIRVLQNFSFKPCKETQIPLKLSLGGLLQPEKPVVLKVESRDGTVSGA

SMILES: O=C1C=CN(c2c(F)cc(N3C[C@H](CNc4ccon4)OC3=O)c(F)c2F)CC1 [CONTEZOLID]
- MIC50 (Enterococcus faecalis [1]): 1 µg/mL (≈ 2.45 µM)
- MIC90 (Enterococcus faecalis [1]): 1 µg/mL (≈ 2.45 µM)
- MIC [2]: 0.25 µg/mL (≈ 0.612 µM)
- MIC50 [2]: 0.25 µg/mL (≈ 0.612 µM)
- MIC90 [2]: 0.5 µg/mL (≈ 1.22 µM)
- MIC (Staphylococcus aureus [3]): 1 µg/mL (≈ 2.45 µM)
- Cmax/dose (Rattus norvegicus [4]): 1065 ng/mL/(mg/kg)
- Cmax [5]: 12200 ng/mL
- Activity (Rattus norvegicus [6]): 54.78 fL
- Cmax [7]: 20600 ng/mL
- Cmax [8]: 27800 ng/mL
- Activity (Rattus norvegicus [9]): 26.4%
- MIC (Streptococcus pneumoniae): 2 µg/mL (≈ 4.9 µM)
- Tmax [10]: 97.8 min
- ED50 (Streptococcus pyogenes): 8.9 mg/kg
- AUC(0-t) [11]: 93800 ng·h/mL
- deltalog10CFU (Staphylococcus aureus [12]): 2.47
- inhibition (INH) (Cytochrome P450 1A2): Not Active
- deltalog10CFU (Staphylococcus aureus [13]): 3.73
- Activity (Rattus norvegicus [14]): Toxic
- deltalog10CFU (Staphylococcus aureus [15]): 2.45
- MIC (Streptococcus sanguinis): 0.25 µg/mL (≈ 0.612 µM)
- MIC50 (Enterococcus faecium): 1 µg/mL (≈ 2.45 µM)
- MIC90 (Enterococcus faecium): 1 µg/mL (≈ 2.45 µM)
- deltalog10CFU (Staphylococcus aureus [16]): 3.6
- ED50 (Enterococcus faecalis [17]): 7.4 mg/kg
- Tmax [18]: 30 min
- Activity (Rattus norvegicus [19]): 1.3%
- MIC (Staphylococcus aureus [20]): 2 µg/mL (≈ 4.9 µM)
- inhibition (INH) (Cytochrome P450 3A4): Not Active
- MIC50 [21]: 0.5 µg/mL (≈ 1.22 µM)
- MIC90 [21]: 1 µg/mL (≈ 2.45 µM)
- Activity (Rattus norvegicus [22]): 83.4%
- AUC(0-t) [23]: 31500 ng·h/mL
- Tmax [24]: 30 min
- Activity [25]: Non-toxic
- Activity (Rattus norvegicus [26]): 6.67 ×10¹² /L
- MIC (Staphylococcus aureus [27]): 2 µg/mL (≈ 4.9 µM)
- MIC90 (Staphylococcus aureus [28]): 0.5 µg/mL (≈ 1.22 µM)
- Activity (Rattus norvegicus [29]): 5.77 ×10¹² /L
- MIC (Staphylococcus aureus [30]): > 16 µg/mL
- AUC at 24 h [31]: 319000 ng·h/mL
